In brackets after ≈: the same amount, converted by molar mass. Activity calls are given as the source filed them. No cut-off for these calls is given here.
Experiments:
[1] = system: Staphylococcus aureus; assay: Antibacterial activity against Staphylococcus aureus after 24 hrs by agar dilution method; assay type: functional
[2] = system: Bacillus cereus; assay: Antibacterial activity against Bacillus cereus after 24 hrs by agar dilution method; assay type: functional
[3] = system: Pseudomonas aeruginosa; assay: Antibacterial activity against Pseudomonas aeruginosa after 24 hrs by agar dilution method; assay type: functional
[4] = system: NIH3T3; assay: Cytotoxicity against mouse NIH/3T3 cells after 48 hrs by SRB assay; assay type: cell-based; conditions: NIH3T3, 48 h
[5] = system: Escherichia coli; assay: Antibacterial activity against Escherichia coli after 24 hrs by agar dilution method; assay type: functional
[6] = system: Staphylococcus epidermidis; assay: Antibacterial activity against Staphylococcus albus after 24 hrs by agar dilution method; assay type: functional
[7] = Antioxidant activity assessed as superoxide radical anion scavenging activity by spectrophotometric analysis; assay type: functional
[8] = Antioxidant activity assessed as ferric ion reducing ability after 20 mins by spectrophotometric analysis; assay type: functional
[9] = system: Radical scavenging activity; assay: Antioxidant activity assessed as DPPH radical scavenging activity after 30 mins by spectrophotometric analysis; assay type: functional
In short: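 DPPH radical bleaching followed as loss of absorbance at 517 nm; IC50 derived; mean ± SD, n = 3.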

[10] = Antioxidant activity assessed as ferric ion reducing ability at 1 to 50 uM after 20 mins by spectrophotometric analysis; assay type: functional
[11] = Antioxidant activity assessed as hydroxyl radical scavenging activity after 1 hr by spectrophotometric analysis; assay type: functional
[12] = system: A549; assay: Antioxidant activity in human A549 cells assessed as inhibition of AAPH-induced oxidative stress at 100 uM after 2 hrs by flow cytometric analysis relative to control; assay type: functional; conditions: A549, 2 h
In short: (§1)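 A549 cells pretreated with AAPH 1 h to induce ROS stress, then compound added; intracellular ROS (hydrogen peroxides, hydroxyl radicals) quantified with DCFH-DA, by fluorescence imaging (×200) or flow cytometry; one representative of three independent experiments.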

[13] = system: A549; assay: Antioxidant activity in human A549 cells assessed as protection against H2O2-induced cell death at 50 to 100 uM preincubated for 1 hr prior to H2O2-challenge measured after 24 hrs by SRB assay; assay type: functional, cell-based
[14] = system: A549; assay: Antioxidant activity in human A549 cells assessed as decrease in AAPH-induced oxidative stress after 2 hrs by DCFH-DA staining-based fluorescent microscopic analysis; assay type: functional, cell-based; in short: as §1
[15] = system: A549; assay: Antioxidant activity in human A549 cells assessed as inhibition of AAPH-induced oxidative stress at 50 uM after 2 hrs by flow cytometric analysis relative to control; assay type: functional; conditions: A549, 2 h; in short: as §1

| SMILES | MIC [1] | MIC [2] | MIC [3] | MIC [5] | MIC [6] | EC50 [7] | EC50 [9] | EC50 [11] | MBC [2] | IC50 [4] | Activity [8] | Activity [10] | MBC [1] | MBC [5] | inhibition at 100 µM [12] | Activity [13] | Activity [14] | inhibition at 50 µM [15] |
| --- | --- | --- | --- | --- | --- | --- | --- | --- | --- | --- | --- | --- | --- | --- | --- | --- | --- | --- |
| Oc1ccc2[nH]c(-c3ccc(O)c(O)c3)nc2c1 | > 200 µM | 100 µM (≈ 24.2 µg/mL) | > 200 µM | > 200 µM | > 200 µM | > 200 µM | 33 µM | 77 µM | > 200 µM | > 200 µM | Dose-dependent effect | Active |  |  |  |  |  |  |
| COc1ccc(-c2nc3cc(O)ccc3[nH]2)c(OC)c1 | 0.39 µM (≈ 0.105 µg/mL) | 50 µM (≈ 13.5 µg/mL) | > 200 µM | 12.5 µM (≈ 3.38 µg/mL) | > 200 µM | > 200 µM | 32 µM | > 200 µM | 50 µM (≈ 13.5 µg/mL) | > 200 µM | Dose-dependent effect | Active | 0.39 µM (≈ 0.105 µg/mL) | 25 µM (≈ 6.76 µg/mL) |  |  |  |  |
| COc1cc(O)ccc1-c1nc2cc(O)ccc2[nH]1 | > 200 µM | > 200 µM | > 200 µM | 12.5 µM (≈ 3.2 µg/mL) | > 200 µM | > 200 µM | 27 µM | 46 µM |  | > 200 µM | Dose-dependent effect |  |  | 25 µM (≈ 6.41 µg/mL) | 70.4% | Active | Active | 25.3% |

More lines, in order of falling MIC [1], values ahead:

| MIC [1] | MIC [2] | MIC [3] | MIC [5] | MIC [6] | EC50 [7] | EC50 [9] | EC50 [11] | SMILES | MBC [2] | IC50 [4] | Activity [8] | Activity [10] | MBC [1] | MBC [5] | inhibition at 100 µM [12] | Activity [13] | Activity [14] | inhibition at 50 µM [15] |
| --- | --- | --- | --- | --- | --- | --- | --- | --- | --- | --- | --- | --- | --- | --- | --- | --- | --- | --- |
| 1.56 µM (≈ 0.353 µg/mL) | 50 µM (≈ 11.3 µg/mL) | > 200 µM | > 200 µM | > 200 µM | > 200 µM | 34 µM | 159 µM | Oc1ccc(-c2nc3cc(O)ccc3[nH]2)cc1 | 50 µM (≈ 11.3 µg/mL) | > 200 µM | Dose-dependent effect | Active | 1.56 µM (≈ 0.353 µg/mL) |  |  |  |  |  |
| 1.56 µM (≈ 0.353 µg/mL) | 25 µM (≈ 5.66 µg/mL) | > 200 µM | 100 µM (≈ 22.6 µg/mL) | > 200 µM | > 200 µM | 40 µM | > 200 µM | Oc1cccc(-c2nc3cc(O)ccc3[nH]2)c1 | 50 µM (≈ 11.3 µg/mL) | > 200 µM | Dose-dependent effect | Active | 1.56 µM (≈ 0.353 µg/mL) | > 200 µM |  |  |  |  |
